Experimental data published in PMC2861555 (International journal of radiation biology, 2009).
Like-named read-outs stand apart in the source and are kept apart here. Marks after values point to notes of the source that are not given here.

How the values were obtained:
[1] = test system: rats; conditions: ref Bergeron et al., cited from earlier work
[2] = type: in vivo, rat; conditions: for Bile/Urine (%): bile share of U excretion / Bile/Urine (%): urine share of U excretion / % Administered Dose Excreted: 24 h; for % Administered Dose Excreted: bile + urine; for Renal Conc.: kidneys removed 24 h post-metal; for Kidney U Conc. / Liver U Conc. / Lung U Conc. / Spleen U Conc. / Bone (femur) U Conc.: tissue 24 h post-metal; for Bone (femur) U Conc.: bone + bone marrow
[3] = Multiple dose chelator administration in non-bile duct-cannulated; type: in vivo, rat; conditions: for % Administered Dose Excreted / Total U Excretion: urine + feces
In short: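 Intact rats got uranyl acetate 1 mg U kg−1 s.c. (left flank), then test compound or DTPA 300 µmol kg−1 s.c. (right flank) immediately and at 24-h intervals (4 doses). Rats were caged singly with chow and water ad libitum. Urine and feces were collected every 24 h. Kidneys and other tissues were taken 24 h after the last dose. Uranium was measured by ICP-MS in triplicate; data are mean ± SEM.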

[4] = single dose 150 µmol kg^−1 SC, 24 h post-metal
[5] = single dose 300 µmol kg^−1 PO, 24 h post-metal
[6] = 24 h after last of 4 daily s.c. doses of 300 µmol kg^−1
[7] = Day 1, 300 µmol kg^−1 s.c. daily x 4
[8] = Day 2, 300 µmol kg^−1 s.c. daily x 4
[9] = Day 3, 300 µmol kg^−1 s.c. daily x 4
[10] = Day 4, 300 µmol kg^−1 s.c. daily x 4

## COCCOCCOCCOc1cccc(C2=N[C@@](C)(C(=O)O)CS2)c1O [compound 10, (S)-4,5-dihydro-2-[2-hydroxy-3-(3,6,9-trioxadecyloxy)phenyl]-4-methyl-4-thiazolecarboxylic acid]
[1]; 2008
  nephrotoxicity: did not present with any nephrotoxicity
[2]; single dose 150 µmol kg^−1 SC
  Bile/Urine (%): bile share of U excretion: 55%
  Bile/Urine (%): urine share of U excretion: 45%
  % Administered Dose Excreted: 31.6%
  Renal Conc.: 33 ± 8 ^b µg g^−1
  Kidney U Conc.: 33 ± 8 ^b µg g^−1
  Liver U Conc.: 1.2 ± 0.6 ^c µg g^−1
  Lung U Conc.: 0.09 ± 0.02 ^b µg g^−1
  Spleen U Conc.: 0.21 ± 0.01 ^c µg g^−1
  Bone (femur) U Conc.: 3.4 ± 0.1 µg/g
[2]; [4]
  Reduction (%) of renal uranium vs control: 61%
[2]; [5]
  Reduction (%) of renal uranium vs control: 62%
[2]; single dose 300 µmol kg^−1 PO
  % Administered Dose Excreted: 25.7%
  Renal Conc.: 32 ± 20 ^b µg g^−1
  Kidney U Conc.: 32 ± 20 ^b µg g^−1
  Liver U Conc.: 0.7 ± 0.4 ^c µg g^−1
  Lung U Conc.: 0.13 ± 0.04 µg/g
  Spleen U Conc.: 0.16 ± 0.05 µg/g
  Bone (femur) U Conc.: 3.1 ± 1.1 µg/g
[2]; single dose 300 µmol kg^−1 SC
  Bile/Urine (%): bile share of U excretion: 79%
  Bile/Urine (%): urine share of U excretion: 21%
  % Administered Dose Excreted: 31.4%
  Renal Conc.: 13 ± 6 ^b µg g^−1
  Kidney U Conc.: 13 ± 6 ^b µg g^−1
  Liver U Conc.: 0.8 ± 0.2 ^c µg g^−1
  Lung U Conc.: 0.08 ± 0.02 ^b µg g^−1
  Spleen U Conc.: 0.18 ± 0.03 µg/g
  Bone (femur) U Conc.: 2.3 ± 0.6 ^b µg g^−1
[2]; single dose 300 µmol kg^−1 SC, 24 h post-metal
  Reduction (%) of renal uranium vs control: 85%
[2]; single dose 300 µmol kg^−1 s.c., femur, 24 h post-metal
  reduction of bone actinide content vs control: 36%

## C[C@]1(C(=O)O)CSC(c2ncccc2O)=N1 [DFT, (S)-4,5-dihydro-2-(3-hydroxy-2-pyridinyl)-4-methyl-4-thiazolecarboxylic acid, reference compound]
[1]; rats, 1993
  nephrotoxicity: severe nephrotoxicity

## O=C(O)CN(CCN(CC(=O)O)CC(=O)O)CCN(CC(=O)O)CC(=O)O [DTPA, Diethylenetriaminepentaacetic acid, reference compound]
[2]; route of actinide excretion, dose and route of chelator not stated at this place
  renal share of actinide excretion: 100%
[2]; single dose 150 µmol kg^−1 SC
  Bile/Urine (%): bile share of U excretion: 2%
  Bile/Urine (%): urine share of U excretion: 98%
  % Administered Dose Excreted: 27.6%
  Renal Conc.: 47 ± 9 ^b µg g^−1
  Kidney U Conc.: 47 ± 9 ^b µg g^−1
  Liver U Conc.: 0.1 ± 0.0 ^b µg g^−1
  Lung U Conc.: 0.07 ± 0.01 ^b µg g^−1
  Spleen U Conc.: 0.15 ± 0.05 ^b µg g^−1
  Bone (femur) U Conc.: 3.1 ± 1.1 µg/g
[2]; [4]
  Reduction (%) of renal uranium vs control: 44%
[2]; single dose 300 µmol kg^−1 PO
  Bile/Urine (%): bile share of U excretion: 0%
  Bile/Urine (%): urine share of U excretion: 100%
  % Administered Dose Excreted: 21.2%
  Renal Conc.: 54 ± 11 ^b µg g^−1
  Kidney U Conc.: 54 ± 11 ^b µg g^−1
  Liver U Conc.: 0.2 ± 0.0 µg/g
  Lung U Conc.: 0.10 ± 0.02 ^b µg g^−1
  Spleen U Conc.: 0.13 ± 0.03 ^b µg g^−1
  Bone (femur) U Conc.: 4.3 ± 1.3 µg/g
[2]; [5]
  Reduction (%) of renal uranium vs control: 36%
[3]; [6]
  Reduction (%) of renal uranium vs control: 39%
  Renal Conc.: 19 ± 2 ^c µg g^−1
[3]; [7]
  Fecal U Excretion: 30 ± 19 µg/kg
  % Administered Dose Excreted: 41.0%
  Total U Excretion: 410 ± 56 µg/kg
[3]; Day 1, 300 µmol kg^−1 s.c. daily x 4, first dose immediately post-U
  Urine U Excretion: 380 ± 55 µg/kg
[3]; [8]
  Fecal U Excretion: 13 ± 9 µg/kg
  Urine U Excretion: 43 ± 11 µg/kg
  % Administered Dose Excreted: 5.6%
  Total U Excretion: 56 ± 16 ^c µg kg^−1
[3]; [9]
  Fecal U Excretion: 13 ± 5 µg/kg
  Urine U Excretion: 29 ± 6 µg/kg
  % Administered Dose Excreted: 4.2%
  Total U Excretion: 42 ± 5 µg/kg
[3]; [10]
  Fecal U Excretion: 9 ± 5 µg/kg
  Urine U Excretion: 14 ± 3 µg/kg
  % Administered Dose Excreted: 2.3%
  Total U Excretion: 23 ± 3 µg/kg
[3]; cumulative over 4 days, 300 µmol kg^−1 s.c. daily x 4
  administered dose of uranium excreted at the end of four days (urine + feces): 53%
